{"source": "paper PMC6531306", "about": "(Theranostics, 2019)", "key": {"U87MG xenografts": {"system": "U87MG xenografts", "test": "Mouse flank xenograft model of GBM", "assay_type": "in vivo, mice", "details": "TMZ 5 mg/kg oral gavage, five days/week, two weeks", "procedure,_shortened": "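Athymic nude Foxn1nu mice (4–6 weeks) bore subcutaneous flank U87MG or D54 xenografts (250,000 cells in RPMI:Matrigel 1:1). From 100 mm3, they received test compound 20 mg/kg i.p. in 5 % DMSO/65 % 1,2-propanediol/30 % saline and/or TMZ 5 mg/kg in Ora-Plus by oral gavage, five days/week for two weeks. Body weight was recorded twice weekly.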"}, "[1]": {"system": "D54, U87MG and A172 cells", "test": "Western blot of DNA repair and DDR proteins", "assay_type": "cell-based, human", "details": "24 hours", "procedure,_shortened": "(§1)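 Protein was measured by BCA. Lysates were resolved on 10 % or 4–12 % gels and transferred to PVDF. Membranes were blocked (StartingBlock or 5 % BSA) and probed with primary antibodies. Detection used DyLight 800 infrared imaging or HRP secondaries with ECL.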"}, "[2]": {"system": "isolated a and a'c domains of PDI", "test": "PDI reductase assay with isolated domains", "assay_type": "biochemical", "details": "domains 1.6 μM; PACMA31 100 μM, 35G8 1 μM", "procedure,_shortened": "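Isolated His-tagged a and a'c domains were expressed in E. coli and Ni-NTA purified. Each domain was incubated with test compound for 45 min at room temperature in 100 mM sodium phosphate, 2 mM EDTA, 8 μM DTT, pH 7.0. DTT (100 μM) and insulin (130 μM) were then added, and aggregation of reduced insulin B chain was monitored at 650 nm.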"}, "a domain of PDI": {"biological_target": "a domain of PDI (Homo sapiens, UniProt P07237)", "sequence (P07237 18-134 limits assumed)": "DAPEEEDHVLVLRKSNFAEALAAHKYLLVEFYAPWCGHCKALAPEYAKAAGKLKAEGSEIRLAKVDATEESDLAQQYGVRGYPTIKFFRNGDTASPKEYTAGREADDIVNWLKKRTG", "test": "AMS assay", "assay_type": "binding", "details": "20 μM domain, 40 μM compound, 1 h", "procedure,_shortened": "(§2)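 Isolated a or a'c domain (20 μM) was incubated with or without 40 μM test compound for 1 h in PBS at 25 °C. Free thiols were then blocked with 2 mM AMS. Samples were resolved by SDS-PAGE and stained with Coomassie blue.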"}, "U87MG cells": {"system": "U87MG cells", "assay_type": "cell-based, human", "details": "Hallmark E2F Targets"}, "Sox2": {"system": "Sox2", "test": "Western blot of stemness marker", "assay_type": "cell-based", "details": "Figure 4H", "procedure,_shortened": "as §1"}, "[3]": {"system": "PDI, PDIp, ERp57, ERp46, ERp72, P5, and ERp18", "test": "PDI reductase assay, panel of PDI family members", "assay_type": "biochemical", "details": "family members 1 μM, compound 40 μM"}, "a'c domain of PDI": {"biological_target": "a'c domain of PDI (Homo sapiens, UniProt P07237)", "sequence (P07237 349-508 limits assumed)": "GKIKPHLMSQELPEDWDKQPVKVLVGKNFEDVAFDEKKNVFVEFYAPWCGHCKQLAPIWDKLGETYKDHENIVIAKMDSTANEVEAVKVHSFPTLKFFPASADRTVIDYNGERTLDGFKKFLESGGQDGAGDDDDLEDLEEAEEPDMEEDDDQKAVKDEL", "test": "AMS assay", "assay_type": "binding", "details": "20 μM domain, 40 μM compound, 1 h", "procedure,_shortened": "as §2"}}}
{"compound": "Cn1nnc2c(C(N)=O)ncn2c1=O", "note": "[TMZ, temozolomide]", "values": [{"measurement": "decrease in body weight", "setting": "U87MG xenografts", "value": 15, "unit": "%"}]}
{"compound": "PACMA31", "values": [{"measurement": "E2F1 and RAD51 protein expression", "setting": "[1]", "value": "dose-dependently lower"}, {"measurement": "inhibition of reductase activity of isolated domains", "setting": "[2]", "value": "inhibit reductase activity"}, {"measurement": "AMS binding to a domain thiols", "setting": "a domain of PDI", "value": "blocked AMS binding"}, {"measurement": "genes of the E2F targets gene set downregulated", "setting": "U87MG cells", "value": 72, "unit": "%"}, {"measurement": "Sox2 protein expression", "setting": "Sox2", "value": "dose-dependently abrogated"}, {"measurement": "selectivity among PDI family members", "setting": "[3]", "value": "inhibits all tested PDI family enzymes"}, {"measurement": "AMS binding to a'c domain thiols", "setting": "a'c domain of PDI", "value": "blocked AMS binding"}]}
{"compound": "C[C@]12CC[C@@H]3c4ccc(O)cc4CC[C@H]3[C@@H]1CC[C@@H]2O", "note": "[Estradiol, estradiol]", "values": [{"measurement": "inhibition of reductase activity of isolated domains", "setting": "[2]", "value": "did not inhibit"}]}
{"compound": "CCN(C)C(=O)C1(CCOc2ccccc2)CCN(Cc2ccc(O)c(Cl)c2)CC1", "note": "[bepristat 1a]", "values": [{"measurement": "inhibition of reductase activity of isolated domains", "setting": "[2]", "value": "did not inhibit"}]}
